TAAR1 agonist: agonists of human TAAR1. activation, % at 3 µM. CHO RD-HGA16 TAAR1, Fluo-8 calcium fluorescence; vehicle wells 0%, saturating PEA agonist 100%. actives 0.99% (n = 360,000);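 active = activation above the mean activation of all test compounds in the run plus 3 SD, cut at about 38% in these data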
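System: CHO-derived RD-HGA16 cells with stable Gα16 and human TAAR1 / Times: 17-24 h plating, Fluo-8 75 min 37 °C, 30 min RT / Technique: calcium-sensitive Fluo-8 signal, excitation 470-495, emission 515-575 nm / Measure: % activation relative to PEA EC100 response / Benchmarks: DMSO and PEA EC100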
CHRM1 PAM: human CHRM1 positive allosteric modulation. P11229. CHO-K1 hM1, Fluo-8 calcium fluorescence, ACh EC20; 0% = ACh EC20, 100% = maximal ACh. activation, % at 3 µM. actives 0.088% (n = 360,000); in the data active = activation above about 19%, passing the limit was not always enough
Target sequence (P11229 whole entry, looked up): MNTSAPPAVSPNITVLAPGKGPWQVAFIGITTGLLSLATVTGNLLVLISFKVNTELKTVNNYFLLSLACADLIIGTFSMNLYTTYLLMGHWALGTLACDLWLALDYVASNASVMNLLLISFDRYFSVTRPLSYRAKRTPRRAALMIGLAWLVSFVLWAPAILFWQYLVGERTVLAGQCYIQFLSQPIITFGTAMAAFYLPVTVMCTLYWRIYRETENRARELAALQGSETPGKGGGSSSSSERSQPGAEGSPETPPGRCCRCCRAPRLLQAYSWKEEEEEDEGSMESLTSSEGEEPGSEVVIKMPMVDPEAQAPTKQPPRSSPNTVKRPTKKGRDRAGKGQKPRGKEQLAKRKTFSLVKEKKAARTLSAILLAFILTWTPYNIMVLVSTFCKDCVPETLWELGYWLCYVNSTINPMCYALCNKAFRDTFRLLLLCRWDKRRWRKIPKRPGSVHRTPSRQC
CHRM1 antagonist: blocks human M1 muscarinic receptor; actives 1.3% (n = 360,000); inhibition, % at 3 µM; AID 588852; P11229; CHO-K1 hM1, Fluo-8 calcium fluorescence, ACh EC80 antagonist;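 active = percent inhibition above its own plate's cutoff, namely the mean of that plate's compound wells plus 3 SD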;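 also: peak over basal fluorescence ratio during 140 s after agonist addition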
TAAR1 antag: antagonists of human TAAR1. Q96RJ0. CHO RD-HGA16 TAAR1, Fluo-8 calcium fluorescence, antagonist. inhibition, % at 3 µM. actives 1.5% (n = 360,000). AID 624466;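 active = inhibition above a per-plate cutoff, the mean inhibition of test compounds on that plate plus 3 SD, cut at about 49% in these data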
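Test system – hTAAR1-expressing CHO RD-HGA16 cells, Gα16-coupled · Reagent – β-PEA at EC80 concentration, post-compound challenge · Compound dosing – 3 µM, single point · Timing – 140 s kinetic read after compound, 140 s after agonist · Detection – Fluo-8 intracellular calcium dye fluorescence, real-time kinetic reads · Control set – DMSO and EC80 PEA controls · Repeats – n of 1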
HTR2A ag: activates the mouse 5-HT2A serotonin receptor. CHO-K1 mHTR2A beta-arrestin complementation, luminescence; percent of 30 µM serotonin response. activation, % at 7.6 µM. actives 0.66% (n = 360,000). AID 624169;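 active = activation above a run cutoff, the mean activation of all tested compounds plus 3 SD, cut at about 14% in these data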
M1 ag: activates human CHRM1 receptor; AID 588814; actives 0.33% (n = 360,000); P11229; CHO-K1 hM1, Fluo-8 calcium fluorescence, agonist mode; 0% DMSO, 100% acetylcholine EC100; activation, % at 3 µM;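 active = activation above the run's mean compound activation plus 3 SD, cut at about 16% in these data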;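 also: peak over basal fluorescence ratio within a 140 s kinetic read after compound addition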
TAAR1 ag conf: confirmation of human TAAR1 agonists; actives 82% (n = 2,400); activation, % at 3 µM; CHO RD-HGA16 TAAR1, Fluo-8 calcium fluorescence; scaled: DMSO 0%, maximal phenethylamine 100%; shares compounds with TAAR1 agonist;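 active = activation above a cutoff set at the run's mean compound activation plus 3 SD, cut at about 39% in these data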
Ga16 nonsel ag: nonselective agonism, TAAR1 counter-screen; CHO-Ga16 parental, Fluo-8 calcium fluorescence; normalized to maximal ATP response, DMSO zero; actives 50% (n = 2,400); AID 651787; activation, % at 3 µM; shares compounds with TAAR1 agonist;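 active = activation above the run cutoff, the mean activation over all tested wells plus 3 SD, cut at about 12% in these data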
TAAR1 desens: TAAR1 response desensitization, agonist counter-screen; shares compounds with TAAR1 agonist; CHO RD-HGA16 hTAAR1, Fluo-8 calcium, beta-PEA response inhibition; inhibition, % at 3 µM; actives 46% (n = 2,400); AID 651951;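 active = inhibition above the run cutoff, the mean inhibition of all test compounds plus 3 SD, cut at about 49% in these data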;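 also: beta-PEA stimulus applied at its EC80; loss of beta-PEA calcium signal after compound pretreatment read as receptor desensitization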
Ga16 antag count: counter-screen for TAAR1 agonists: nonselective Ga16 antagonists; shares compounds with TAAR1 agonist; CHO-Ga16 ATP-induced calcium, Fluo-8 fluorescence; inhibition, % at 3 µM; actives 39% (n = 2,400);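 active = inhibition above the plate's mean compound inhibition plus 3 SD, computed per plate, cut at about 22% in these data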
Of the large screens only hits and unclear results are named; the others gave an inactive call (follow-up assays come after a bar, where shown). Only some compounds are listed: those with a hit (about 3.9% of all), similar ones and a draw of the others.

CC(=O)OC(C)=O	none
O=C1Nc2ccccc2C(=O)C1(Cl)Cc1ccccc1 (configuration not stated)	TAAR1 agonist 47 | TAAR1 ag conf inactive | Ga16 nonsel ag inactive | TAAR1 desens inactive | Ga16 antag count inactive
O=C(CNC(=O)c1ccccc1C(=O)O)c1ccccc1	TAAR1 agonist 71 | TAAR1 ag conf 78 | Ga16 nonsel ag inactive | TAAR1 desens inactive | Ga16 antag count inactive
Cc1cc(/C=C2/SC(=S)N(c3ccc([N+](=O)[O-])cc3)C2=O)c(C)n1-c1cccnc1	none
O=C1C(Cl)=C(NCCc2ccccc2)C(=O)N1CCc1ccccc1	TAAR1 agonist 43, TAAR1 antag 66 | TAAR1 ag conf 73 | Ga16 nonsel ag inactive | TAAR1 desens 83 | Ga16 antag count 32
O=C1C(Cl)=C(NCC2CCCO2)C(=O)N1CCc1ccccc1 (configuration not stated)	TAAR1 agonist 74 | TAAR1 ag conf 52 | Ga16 nonsel ag inactive | TAAR1 desens inactive | Ga16 antag count inactive
O=C(CCS(=O)(=O)c1ccc(F)cc1)N1CCOCC1	none
O=C(CC1CCCC1)N[C@H](C(=O)N1CCC[C@H]1C(=O)NC1CCCC1)c1ccccc1	none (no result: CHRM1 PAM, CHRM1 antagonist, HTR2A ag, M1 ag)
COCCN1Cc2cc(C(=O)OC)c3c(c2C1=O)c1cc(F)ccc1n3S(=O)(=O)c1ccc(C)cc1	none (no result: CHRM1 PAM, CHRM1 antagonist, HTR2A ag, M1 ag)
CN(C)c1ccc(N=C/C=C2\N(C)c3ccccc3C2(C)C)cc1	TAAR1 agonist 46.8 | TAAR1 ag conf 73.8 | Ga16 nonsel ag 14.5 | TAAR1 desens inactive | Ga16 antag count inactive
CCC(Sc1nc2ccsc2c(=O)n1Cc1ccc(C(=O)O)cc1)C(=O)Nc1cc(Cl)ccc1C (configuration not stated)	none
CC(C)(C)c1ccc(C(=O)N2CCC(C(=O)c3ccccc3)CC2)cc1	none
COC(=O)C1=C(C)N(Cc2cccc(C(F)(F)F)c2)C(=NCc2cc(OC)c(OC)c(OC)c2)NC1c1ccccc1 (configuration not stated)	TAAR1 agonist 44 (no result: CHRM1 PAM, CHRM1 antagonist, HTR2A ag, M1 ag) | TAAR1 ag conf inactive | Ga16 nonsel ag inactive | TAAR1 desens inactive | Ga16 antag count inactive
COc1ccccc1-c1nnc(NC(=O)CSc2nncn2C)s1	none
CN1CCN(/N=C/c2ccc(N(c3ccccc3)c3ccccc3)cc2)CC1	TAAR1 agonist 72.7, TAAR1 antag 49.7 | TAAR1 ag conf 71.6 | Ga16 nonsel ag 27.6 | TAAR1 desens 55.8 | Ga16 antag count 35.3
COC(=O)C(NC(=O)c1ccccc1C)(Nc1ncc(S(=O)(=O)c2ccc([N+](=O)[O-])cc2)s1)C(F)(F)F (configuration not stated)	TAAR1 agonist 70, M1 ag 17 | TAAR1 ag conf 55 | Ga16 nonsel ag 26 | TAAR1 desens 52 | Ga16 antag count 23
CC(CN1C(C)CCCC1C)OC(=O)c1ccc(Cl)cc1Cl (configuration not stated)	none
CCCCOc1ccc(CSC(=N)N)cc1Cl	TAAR1 agonist 100.5 | TAAR1 ag conf 108.5 | Ga16 nonsel ag 55.4 | TAAR1 desens 60.7 | Ga16 antag count 27.4
OCc1ccccc1SSc1ccccc1CO	TAAR1 agonist 58.0 | TAAR1 ag conf inactive | Ga16 nonsel ag 19.3 | TAAR1 desens inactive | Ga16 antag count inactive
O=C(Nc1cccc(Cl)c1N1CCOCC1)c1cccnc1Cl	none

Compound activity from PubChem BioAssay.
